{"source": "ChEMBL document CHEMBL3286372", "about": "“Design, synthesis and structure-activity relationship of novel semi-synthetic flavonoids as antiproliferative agents” (2014)", "key": {"SF-268": {"test_system": "SF-268", "assay": "Growth inhibition of human SF268 cells at 10 uM after 48 hrs by sulforhodamine B assay relative to control", "type": "functional", "details": "SF-268, 48 h, read-out: GI", "procedure,_shortened": "(§1)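 NCI-60 primary screen at a single 10 µM dose. Continuous 48 h exposure, with growth or viability estimated by sulforhodamine B protein staining. Reported as percent growth inhibition of treated cells relative to untreated growth.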"}, "[1]": {"assay": "Growth inhibition of human HOP92 cells at 10 uM after 48 hrs by sulforhodamine B assay relative to control", "type": "functional", "details": "HOP-92, 48 h, read-out: GI", "procedure,_shortened": "(§2)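 NCI-60 primary screen at a single dose of 10 µM with 48 h continuous exposure. Growth or viability read by sulforhodamine B protein staining and expressed as percent growth inhibition versus untreated cells.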"}, "[2]": {"assay": "Growth inhibition of human RXF393 cells at 10 uM after 48 hrs by sulforhodamine B assay relative to control", "type": "functional", "details": "RXF 393, 48 h, read-out: GI", "procedure,_shortened": "as §1"}, "Mus musculus [3]": {"test_system": "Mus musculus", "assay": "Decrease in cyclin D1 level in tumor of BALB mouse allografted with mouse EAC cells at 6 mg/kg, ip for 5 days competitive ELISA relative to control", "type": "functional, Ehrlich", "parameters": "scale not given: the % may be the effect or the level left", "details": "route intraperitoneal", "procedure,_shortened": "(§3)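 Mice bearing s.c. Ehrlich tumours (2×10^5 EAC cells, grown 2 wk) were given daily i.p. saline, 3 or 6 mg/kg for 5 days. Tumours were excised, washed in cold saline and blotted, and a 10% homogenate was made in phosphate buffered saline. Cyclin D1 was measured by competitive ELISA with samples in duplicate. Mean ± SEM, n = 6.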"}, "[4]": {"assay": "Growth inhibition of human UACC257 cells at 10 uM after 48 hrs by sulforhodamine B assay relative to control", "type": "functional", "details": "UACC-257, 48 h, read-out: GI", "procedure,_shortened": "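NCI-60 primary single-dose screen at 10 µM with continuous 48 h exposure. Cell viability/growth read by sulforhodamine B protein staining. Reported as percent growth inhibition relative to untreated cells.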"}, "Mus musculus [5]": {"test_system": "Mus musculus", "assay": "Increase in GSK-3beta level in tumor of BALB mouse allografted with mouse EAC cells at 6 mg/kg, ip for 5 days by competitive ELISA relative to control", "type": "functional, Ehrlich", "details": "route intraperitoneal", "procedure,_shortened": "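Female BALB mice bearing subcutaneous EAC tumours (2×10^5 cells in left hind leg, grown 2 wk). Dosed i.p. daily for 5 days; controls received saline. Excised tumours washed in cold saline and homogenised at 10% in PBS. GSK-3β measured by competitive ELISA, samples in duplicate. Change versus untreated controls, mean ± SEM, n = 6.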"}, "Ehrlich [6]": {"test_system": "Ehrlich", "assay": "Antitumor activity against mouse EAC cells allografted in BALB mouse assessed as tumor growth inhibition at 3 mg/kg, ip for 5 days relative to control", "type": "functional", "details": "120 h, route intraperitoneal, read-out: TGI", "procedure,_shortened": "(§4)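 Female BALB mice; Ehrlich ascites carcinoma cells, 2×10^5 cells/mouse in 0.2 ml saline, injected s.c. into the left hind leg and grown 2 wk. Daily i.p. saline (control), 3 or 6 mg/kg for 5 days. Caliper size V = 0.4×a(b)^2, taken just before the first dose and 24 h after the last. Mean ± SEM, n = 6; ANOVA with Tukey-Kramer.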"}, "Mus musculus [7]": {"test_system": "Mus musculus", "assay": "Decrease in cyclin D1 level in tumor of BALB mouse allografted with mouse EAC cells at 3 mg/kg, ip for 5 days competitive ELISA relative to control", "type": "functional, Ehrlich", "parameters": "scale not given: the % may be the effect or the level left", "details": "route intraperitoneal", "procedure,_shortened": "as §3"}, "NCI-H522": {"test_system": "NCI-H522", "assay": "Growth inhibition of human NCI-H522 cells at 10 uM after 48 hrs by sulforhodamine B assay relative to control", "type": "functional", "details": "NCI-H522, 48 h, read-out: GI", "procedure,_shortened": "as §1"}, "IGROV-1": {"test_system": "IGROV-1", "assay": "Growth inhibition of human IGROV1 cells at 10 uM after 48 hrs by sulforhodamine B assay relative to control", "type": "functional", "details": "IGROV-1, 48 h, read-out: GI", "procedure,_shortened": "as §2"}, "Ehrlich [8]": {"test_system": "Ehrlich", "assay": "Antitumor activity against mouse EAC cells allografted in ip dosed BALB mouse assessed as tumor growth inhibition administered for 5 days", "type": "functional, organism-based", "procedure,_shortened": "as §4"}}, "data": [{"compound": "COc1c2occc2c(OC)c2c(=O)c(CN3CCOCC3)c(/C=C/c3ccc(Cl)cc3)oc12", "values": [{"measurement": "inhibition of growth at 10 µM", "setting": "SF-268", "result": 67, "unit": "%"}, {"measurement": "inhibition of growth at 10 µM", "setting": "[1]", "result": 95, "unit": "%"}]}, {"compound": "C=CCc1c2c(c(OC)c3ccoc13)C(=O)/C(=C/c1ccccc1OC)O2", "values": [{"measurement": "inhibition of growth at 10 µM", "setting": "[2]", "result": 75, "unit": "%"}]}, {"compound": "COc1c2occc2c(OC)c2c(=O)c(CN3CCOCC3)c(/C=C/c3ccc(N(C)C)cc3)oc12", "values": [{"measurement": "Activity", "setting": "Mus musculus [3]", "result": 59.1, "unit": "%"}, {"measurement": "inhibition of growth at 10 µM", "setting": "[4]", "result": 76, "unit": "%"}, {"measurement": "Activity", "setting": "Mus musculus [5]", "result": 197.2, "unit": "%"}, {"measurement": "inhibition in vivo at 3 mg/kg", "setting": "Ehrlich [6]", "result": 62.1, "unit": "%"}, {"measurement": "Activity", "setting": "Mus musculus [7]", "result": 40.6, "unit": "%"}, {"measurement": "inhibition of growth at 10 µM", "setting": "NCI-H522", "result": 84, "unit": "%"}, {"measurement": "inhibition of growth at 10 µM", "setting": "IGROV-1", "result": 78, "unit": "%"}, {"measurement": "TGI", "setting": "Ehrlich [8]", "result": "Dose-dependent effect"}]}]}
